ChEMBL document CHEMBL1123476, “Synthesis of congeners and prodrugs of the benzene maleimide photoadduct mitindomide as potential antitumor agents. 2” (J Med Chem, 1986)
Values joined by “and” are separate entries in the source; they are usually repeats but may differ in a detail not shown here. Identical values can stand only once.

Key:
[1] = Solubility was determined; INS= less than 0.1; type: physicochemical
P388 [2] = experiment: (§1) Antitumor activity in P-388 lymphocytic leukemia system at 200 mg/kg dose levels per injection.; type: functional, Mus musculus
How it was run: (§2)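 P-388 leukemia in animals, Q01D×09 schedule: dose given daily for 9 days, in mg/kg per injection. Read-outs are survivors on day 4 (live/total animals), body-weight difference test minus control (g), and % T/C (median lifetime of treated ÷ median lifetime of controls × 100). Some compounds were tested in independent runs at different times.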

P388 [3] = experiment: (§3) Antitumor activity in P-388 lymphocytic leukemia system at 100 mg/kg dose levels per injection.; type: functional, Mus musculus; how it was run: as §2
P388 [4] = experiment: as §3; type: functional, Mus musculus; remark: listed apart in the source
How it was run: (§4)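 P-388 leukemia in vivo, dosed Q01D×09 (one injection daily for 9 days, mg/kg per injection). Activity is %T/C, the median lifetime of treated animals divided by that of controls, ×100. Live animals on day 4 were counted against the total (survivors day 4). Repeat tests were done independently at different times.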

P388 [5] = experiment: Compound was tested for antitumor activity in P-388 lymphocytic leukemia system at 400 mg/kg dose levels per injection; 6/6; type: functional, Mus musculus; how it was run: as §2
P388 [6] = experiment: (§5) Antitumor activity in P-388 lymphocytic leukemia system at 50 mg/kg dose levels per injection.; type: functional, Mus musculus; how it was run: as §2
P388 [7] = experiment: as §1; type: functional, Mus musculus; settings: 200 mg/kg; how it was run: as §4
P388 [8] = experiment: as §5; type: functional, Mus musculus; how it was run: as §4; remark: listed apart in the source
P388 [9] = experiment: Compound was tested for antitumor activity in P-388 lymphocytic leukemia system at 200 mg/kg dose levels per injection; type: functional, Mus musculus; settings: 200 mg/kg; how it was run: as §4
P388 [10] = experiment: Compound was tested for antitumor activity in P-388 lymphocytic leukemia system at 400 mg/kg dose levels per injection; type: functional, Mus musculus; how it was run: as §4
P388 [11] = experiment: Compound was tested for antitumor activity in P-388 lymphocytic leukemia system. at 200 mg/kg dose levels per injection; Toxic; type: functional, organism-based; set-up: dose 200 mg/kg; settings: Mus musculus; how it was run: as §4
P388 [12] = experiment: Compound was tested for antitumor activity in P-388 lymphocytic leukemia system at 166.7 mg/kg dose levels per injection; Toxic; type: functional, organism-based; set-up: dose 166.7 mg/kg; settings: Mus musculus; how it was run: as §4
P388 [13] = experiment: Compound was tested for antitumor activity in P-388 lymphocytic leukemia system at 200 mg/kg dose levels per injection;6/6; type: functional, Mus musculus; how it was run: as §2
P388 [14] = experiment: Antitumor activity in P-388 lymphocytic leukemia system and the difference in body weight calculated at 100 mg/kg dose levels per injection.; type: functional, Mus musculus
P388 [15] = experiment: Antitumor activity in P-388 lymphocytic leukemia system and the difference in body weight was calculated at 200 mg/kg dose levels per injection.; type: functional, Mus musculus
P388 [16] = experiment: Compound was tested for antitumor activity in P-388 lymphocytic leukemia system and the difference in body weight was calculated at 400 mg/kg dose levels per injection; type: functional, Mus musculus
P388 [17] = experiment: Antitumor activity in P-388 lymphocytic leukemia system and the difference in body weight was calculated at 50 mg/kg dose levels per injection.; type: functional, Mus musculus
P388 [18] = experiment: Compound was tested for antitumor activity in P-388 lymphocytic leukemia system. at 400 mg/kg dose levels per injection; type: functional, Mus musculus; how it was run: as §4
[19] = Solubility was determined; type: physicochemical
P388 [20] = experiment: Antitumor activity in P-388 lymphocytic leukemia system at 25 mg/kg dose levels per injection.; type: functional, Mus musculus; how it was run: as §2
P388 [21] = experiment: Antitumor activity in P-388 lymphocytic leukemia system at 25 mg/kg dose levels per injection; type: functional, Mus musculus; settings: 25 mg/kg; how it was run: as §4
P388 [22] = experiment: Compound was tested for antitumor activity in P-388 lymphocytic leukemia system at 400 mg/kg dose levels per injection; 3/6; type: functional, Mus musculus; how it was run: as §2
P388 [23] = experiment: Compound was tested for antitumor activity in P-388 lymphocytic leukemia system at 400 mg/kg dose levels per injection; Toxic; type: functional, organism-based; set-up: dose 400 mg/kg; settings: Mus musculus; how it was run: as §4
P388 [24] = experiment: Compound was tested for antitumor activity in P-388 lymphocytic leukemia system at 200 mg/kg dose levels per injection; 5/6; type: functional, Mus musculus; how it was run: as §2
P388 [25] = experiment: Compound was tested for antitumor activity in P-388 lymphocytic leukemia system at 166.7 mg/kg dose levels per injection; 3/6; type: functional, Mus musculus; how it was run: as §2
P388 [26] = experiment: Compound was tested for antitumor activity in P-388 lymphocytic leukemia system at 30 mg/kg dose levels per injection; 6/6; type: functional, Mus musculus; how it was run: as §2
P388 [27] = experiment: Compound was tested for antitumor activity in P-388 lymphocytic leukemia system at 50 mg/kg dose levels per injection; 5/6; type: functional, Mus musculus; how it was run: as §2
P388 [28] = experiment: Compound was tested for antitumor activity in P-388 lymphocytic leukemia system at 60 mg/kg dose levels per injection; 6/6; type: functional, Mus musculus; how it was run: as §2
P388 [29] = experiment: Compound was tested for antitumor activity in P-388 lymphocytic leukemia system and the difference in body weight was calculated at 166.7 mg/kg dose levels per injection; type: functional, Mus musculus
P388 [30] = experiment: Antitumor activity in P-388 lymphocytic leukemia system and the difference in body weight was calculated at 25 mg/kg dose levels per injection.; type: functional, Mus musculus
P388 [31] = experiment: Compound was tested for antitumor activity in P-388 lymphocytic leukemia system and the difference in body weight was calculated at 30 mg/kg dose levels per injection; type: functional, Mus musculus
P388 [32] = experiment: Compound was tested for antitumor activity in P-388 lymphocytic leukemia system at 25 mg/kg dose levels per injection; type: functional, Mus musculus; how it was run: as §4
P388 [33] = experiment: Compound was tested for antitumor activity in P-388 lymphocytic leukemia system at 30 mg/kg dose levels per injection; type: functional, Mus musculus; how it was run: as §4
P388 [34] = experiment: Compound was tested for antitumor activity in P-388 lymphocytic leukemia system at 60 mg/kg dose levels per injection; type: functional, Mus musculus; how it was run: as §4
P388 [35] = experiment: Compound was tested for antitumor activity in P-388 lymphocytic leukemia system and the difference in body weight was calculated at 60 mg/kg dose levels per injection; type: functional, Mus musculus

| SMILES | Survivors at day 4 (P388 [2]) | Survivors at day 4 (P388 [3]) | Survivors at day 4 (P388 [5]) | Survivors at day 4 (P388 [6]) | T/C (P388 [7]) | T/C (P388 [8]) | Weight difference (P388 [15]; 200 mg/kg) | Weight difference (P388 [17]) | Solubility [19] | T/C (P388 [4]; 100 mg/kg) | other results |
| --- | --- | --- | --- | --- | --- | --- | --- | --- | --- | --- | --- |
| CN1C(=O)C2C3C=CC(C2C1=O)C1C2C(=O)N(C)C(=O)C2C31 (configuration not stated) | 6 | 6 | 6 | 6 | 111% and 104% | 108% | – | – | – | – | Solubility [1]: Insoluble; T/C (P388 [4]): 111%; Weight difference (P388 [4]): -0.8 g; Weight difference (P388 [8]): -0.9 g; Weight difference (P388 [9]): -0.8 g and -1.4 g; T/C (P388 [10]): 135%; Weight difference (P388 [10]): -2 g |
| CN1CCN(CN2C(=O)C3C4C=CC(C3C2=O)C2C3C(=O)N(CN5CCN(C)CC5)C(=O)C3C42)CC1 (configuration not stated) [listing 1 of 2 here] | – | – | – | – | – | – | – | – | – | – | T/C (P388 [11]): Toxic; T/C (P388 [12]): Toxic |
| COC1=CC2C3C(=O)NC(=O)C3C1C1C3C(=O)NC(=O)C3C21 (configuration not stated) | 6 | 6 | 6 | 6 | 101% and 90% | 99% | -0.3 g and -0.4 g | 0 g | – | – | Solubility [1]: Insoluble; Survivors at day 4 (P388 [13]): 6; T/C (P388 [4]): 101%; Weight difference (P388 [14]): -0.3 g; Weight difference (P388 [16]): -2 g; T/C (P388 [18]): 98% |
| O=C1C2C3C=CC(C2C(=O)N1CO)C1C(=O)N(CO)C(=O)C31 (configuration not stated) | 6 | 6 | – | 6 | 160% and 152% | – | -3.4 g and -4.1 g | – | 0.5% | 144% and 137% | Survivors at day 4 (P388 [20]): 6; Weight difference (P388 [14]; 100 mg/kg): -3.9 g and -4 g; Weight difference (P388 [17]; 50 mg/kg): -2.5 g and -1.8 g; T/C (P388 [21]): 114% and 132%; T/C (P388 [8]; 50 mg/kg): 127% and 140% |
| CN1CCN(CN2C(=O)C3C4C=CC(C3C2=O)C2C(=O)N(CN3CCN(C)CC3)C(=O)C42)CC1 (configuration not stated) | 6 | 6 | – | 6 | 122% and 128% | 108% | -3.1 g and -3.6 g | 0 g | 2% | 126% and 113% | Survivors at day 4 (P388 [22]): 3; Weight difference (P388 [16]): -6.4 g; T/C (P388 [23]): Toxic |
| O=C(O)C1C2C(=O)N(CO)C(=O)C2C(C(=O)O)C2C3C(=O)N(CO)C(=O)C3C12 (configuration not stated) | 6 | 6 | 6 | 6 | 114% and 120% | – | – | – | – | 120% and 107% | Weight difference (P388 [17]; 50 mg/kg): -0.9 g and -1.2 g; T/C (P388 [8]; 50 mg/kg): 92% and 105%; T/C (P388 [18]; 400 mg/kg): 129% and 131% |
| CN1CCN(CN2C(=O)C3C4C=CC(C3C2=O)C2C3C(=O)N(CN5CCN(C)CC5)C(=O)C3C42)CC1 (configuration not stated) [listing 2 of 2 here] | – | 6 | – | – | – | 106% | – | -1.3 g | 1.5% | 200% and 211% | Survivors at day 4 (P388 [24]): 5; Survivors at day 4 (P388 [25]): 3; Survivors at day 4 (P388 [20]): 6; Survivors at day 4 (P388 [26]): 6; Survivors at day 4 (P388 [27]): 5; Survivors at day 4 (P388 [28]): 6; Weight difference (P388 [14]; 100 mg/kg): -3.7 g and -4.9 g; Weight difference (P388 [29]): -5.1 g; Weight difference (P388 [15]): -9 g; Weight difference (P388 [30]): -0.6 g; Weight difference (P388 [31]): -0.2 g; T/C (P388 [32]): 99%; T/C (P388 [33]): 116%; T/C (P388 [34]): 165%; Weight difference (P388 [35]): -3.1 g |
